Source: ChEMBL document CHEMBL1158358, “Synthesis, antimicrobial and cytotoxic activities of some 5-arylidene-4-thioxo-thiazolidine-2-ones” (Eur J Med Chem, 2009)
Converted amounts (≈) assume the structure as drawn.

Experiments:
Format in all cases: functional
Enterococcus faecalis [1] = test: Antimicrobial activity against Enterococcus faecalis UFPEDA 138 after 20 hrs by twofold serial dilution technique; conditions: UFPEDA 138, 20 h
In short: (§1)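 MIC was determined by twofold serial dilution. Bacteria were tested in plates at 10⁵ CFU/plate and read after 20 h. C. albicans was tested in tubes at 10³ CFU/tube and read after 48 h. All incubations were at 35 °C. Medium plus DMSO served as the negative control.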

NCI-H292 [2] = test: Cytotoxicity against human NCI-H292 cells at 2.5 ug/mL after 72 hrs by MTT assay; conditions: NCI-H292, 72 h, read-out: GI
In short: (§2)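 MTT antiproliferative assay. Cells were diluted to 10⁵ cells/mL in 96-well plates and preincubated for 24 h at 37 °C in humid 5% CO₂. Compounds or vincristine (reference) were then added. Formazan was dissolved and OD read at 540 nm, compared with medium-only control cells. Run in triplicate.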

Micrococcus luteus [3] = test: Antimicrobial activity against Micrococcus luteus UFPEDA 06 at 300 ug/disk after 24 hrs by disk diffusion method; conditions: UFPEDA 06, 24 h, read-out: IZ
In short: (§3)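 Preliminary screen by disk diffusion. Paper disks (6 mm) holding 300 µg of compound were placed on agar plates inoculated with a standardized microbial suspension. DMSO-only disks served as negative controls. A mean inhibition zone below 7 mm was scored as no sensitivity. Values are means, n = 3.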

Candida albicans [4] = test: Antimicrobial activity against Candida albicans UFPEDA 1007 at 300 ug/disk after 48 hrs by disk diffusion method; conditions: UFPEDA 1007, 48 h, read-out: IZ; in short: as §3
Staphylococcus aureus [5] = test: Antimicrobial activity against multidrug-resistant Staphylococcus aureus H.C. 21141 isolate after 20 hrs by twofold serial dilution technique; conditions: H.C. 21141, 20 h
In short: (§4)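 Twofold serial dilution MIC in agar plates against Gram-positive strains and multidrug-resistant clinical isolates. Inoculum applied was 10⁵ CFU/plate. Plates with culture medium plus DMSO served as negative control. MIC was read after incubation at 35 °C for 20 h.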

HEp-2 [6] = test: Cytotoxicity against human Hep2 cells at 1.25 ug/mL after 72 hrs by MTT assay; conditions: HEp-2, 72 h, read-out: GI; in short: as §2
Staphylococcus [7] = test: Antimicrobial activity against coagulase-negative Staphylococcus H.A.M. 278 isolate after 20 hrs by twofold serial dilution technique; conditions: H.A.M. 278, 20 h; in short: as §1
Staphylococcus [8] = test: Antimicrobial activity against coagulase-negative Staphylococcus H.A.M. 338 isolate after 20 hrs by twofold serial dilution technique; conditions: H.A.M. 338, 20 h; in short: as §1
Enterococcus faecalis [9] = test: Antimicrobial activity against Enterococcus faecalis UFPEDA 138 at 300 ug/disk after 24 hrs by disk diffusion method; conditions: UFPEDA 138, 24 h, read-out: IZ; in short: as §3
NCI-H292 [10] = test: Cytotoxicity against human NCI-H292 cells at 10 ug/mL after 72 hrs by MTT assay; conditions: NCI-H292, 72 h, read-out: GI; in short: as §2
Staphylococcus aureus [11] = test: Antimicrobial activity against Staphylococcus aureus UFPEDA 01 after 20 hrs by twofold serial dilution technique; conditions: UFPEDA 01, 20 h; in short: as §4
Staphylococcus aureus [12] = test: Antimicrobial activity against multidrug-resistant Staphylococcus aureus H.C. 20489 isolate after 20 hrs by twofold serial dilution technique; conditions: H.C. 20489, 20 h; in short: as §4
HEp-2 [13] = test: Cytotoxicity against human Hep2 cells at 5 ug/mL after 72 hrs by MTT assay; conditions: HEp-2, 72 h, read-out: GI; in short: as §2
Candida albicans [14] = test: Antimicrobial activity against Candida albicans UFPEDA 1007 after 48 hrs by twofold serial dilution technique; conditions: UFPEDA 1007, 48 h; in short: as §1
NCI-H292 [15] = test: Cytotoxicity against human NCI-H292 cells at 1.25 ug/mL after 72 hrs by MTT assay; conditions: NCI-H292, 72 h, read-out: GI; in short: as §2
HEp-2 [16] = test: Cytotoxicity against human Hep2 cells at 2.5 ug/mL after 72 hrs by MTT assay; conditions: HEp-2, 72 h, read-out: GI; in short: as §2
Pseudomonas aeruginosa = test: Antimicrobial activity against Pseudomonas aeruginosa UFPEDA 39 at 300 ug/disk after 24 hrs by disk diffusion method; conditions: UFPEDA 39, 24 h, read-out: IZ; in short: as §3
Serratia marcescens = test: Antimicrobial activity against Serratia marcescens UFPEDA 398 at 300 ug/disk after 24 hrs by disk diffusion method; conditions: UFPEDA 398, 24 h, read-out: IZ; in short: as §3
Escherichia coli = test: Antimicrobial activity against Escherichia coli UFPEDA 224 at 300 ug/disk after 24 hrs by disk diffusion method; conditions: UFPEDA 224, 24 h, read-out: IZ; in short: as §3
Staphylococcus aureus [17] = test: Antimicrobial activity against multidrug-resistant Staphylococcus aureus H.C. 20981 isolate after 20 hrs by twofold serial dilution technique; conditions: H.C. 20981, 20 h; in short: as §4
HEp-2 [18] = test: Cytotoxicity against human Hep2 cells at 10 ug/mL after 72 hrs by MTT assay; conditions: HEp-2, 72 h, read-out: GI; in short: as §2
Staphylococcus aureus [19] = test: Antimicrobial activity against multidrug-resistant Staphylococcus aureus H.C. 20794 isolate after 20 hrs by twofold serial dilution technique; conditions: H.C. 20794, 20 h; in short: as §4
[20] = system: Mycolicibacterium smegmatis; test: Antimicrobial activity against Mycobacterium smegmatis UFPEDA 71 after 20 hrs by twofold serial dilution technique; conditions: UFPEDA 71, 20 h; in short: as §1
Enterococcus faecalis [21] = test: Antimicrobial activity against multidrug-resistant Enterococcus faecalis H.C. 24962 isolate after 20 hrs by twofold serial dilution technique; conditions: H.C. 24962, 20 h; in short: as §4
Staphylococcus aureus [22] = test: Antimicrobial activity against multidrug-resistant Staphylococcus aureus H.C. 20905 isolate after 20 hrs by twofold serial dilution technique; conditions: H.C. 20905, 20 h; in short: as §4
Enterococcus faecalis [23] = test: Antimicrobial activity against multidrug-resistant Enterococcus faecalis H.C. 24708 isolate after 20 hrs by twofold serial dilution technique; conditions: H.C. 24708, 20 h; in short: as §4
[24] = system: Mycolicibacterium smegmatis; test: Antimicrobial activity against Mycobacterium smegmatis UFPEDA 71 at 300 ug/disk after 24 hrs by disk diffusion method; conditions: UFPEDA 71, 24 h, read-out: IZ; in short: as §3
Enterococcus faecalis [25] = test: Antimicrobial activity against multidrug-resistant Enterococcus faecalis H.C. 21944 isolate after 20 hrs by twofold serial dilution technique; conditions: H.C. 21944, 20 h; in short: as §4
NCI-H292 [26] = test: Cytotoxicity against human NCI-H292 cells at 5 ug/mL after 72 hrs by MTT assay; conditions: NCI-H292, 72 h, read-out: GI; in short: as §2
Bacillus subtilis [27] = test: Antimicrobial activity against Bacillus subtilis UFPEDA 16 after 20 hrs by twofold serial dilution technique; conditions: UFPEDA 16, 20 h; in short: as §1
Staphylococcus aureus [28] = test: Antimicrobial activity against Staphylococcus aureus UFPEDA 01 at 300 ug/disk after 24 hrs by disk diffusion method; conditions: UFPEDA 01, 24 h, read-out: IZ; in short: as §3
Bacillus subtilis [29] = test: Antimicrobial activity against Bacillus subtilis UFPEDA 16 at 300 ug/disk after 24 hrs by disk diffusion method; conditions: UFPEDA 16, 24 h, read-out: IZ; in short: as §3
Micrococcus luteus [30] = test: Antimicrobial activity against Micrococcus luteus UFPEDA 06 after 20 hrs by twofold serial dilution technique; conditions: UFPEDA 06, 20 h; in short: as §1
Enterococcus faecalis [31] = test: Antimicrobial activity against multidrug-resistant Enterococcus faecalis H.C. 21752 isolate after 20 hrs by twofold serial dilution technique; conditions: H.C. 21752, 20 h; in short: as §4
Staphylococcus aureus [32] = test: Antimicrobial activity against multidrug-resistant Staphylococcus aureus H.C. 21036 isolate after 20 hrs by twofold serial dilution technique; conditions: H.C. 21036, 20 h; in short: as §4

Structure (SMILES) | MIC (Enterococcus faecalis [1]) | inhibition of growth at 2.5 µg/mL (NCI-H292 [2]) | zone of inhibition at 300 µg/disc (Micrococcus luteus [3]) | zone of inhibition at 300 µg/disc (Candida albicans [4]) | MIC (Staphylococcus aureus [5]) | inhibition of growth at 1.25 µg/mL (HEp-2 [6]) | MIC (Staphylococcus [7]) | MIC (Staphylococcus [8]) | zone of inhibition at 300 µg/disc (Enterococcus faecalis [9]) | inhibition of growth at 10 µg/mL (NCI-H292 [10]) | MIC (Staphylococcus aureus [11]) | MIC (Staphylococcus aureus [12]) | inhibition of growth at 5 µg/mL (HEp-2 [13]) | MIC (Candida albicans [14]) | inhibition of growth at 1.25 µg/mL (NCI-H292 [15]) | inhibition of growth at 2.5 µg/mL (HEp-2 [16]) | zone of inhibition at 300 µg/disc (Pseudomonas aeruginosa) | zone of inhibition at 300 µg/disc (Serratia marcescens) | zone of inhibition at 300 µg/disc (Escherichia coli) | MIC (Staphylococcus aureus [17]) | other results
O=C1NC(=S)/C(=C/c2ccc(Cl)c(Cl)c2)S1 | 8 µg/mL (≈ 27.6 µM) | 19.4% | 27 mm | 14 mm | 2 µg/mL (≈ 6.89 µM) | -5.45% | 4 µg/mL (≈ 13.8 µM) | 2 µg/mL (≈ 6.89 µM) | 20 mm | 43.3% | 4 µg/mL (≈ 13.8 µM) | 2 µg/mL (≈ 6.89 µM) | 11% | 32 µg/mL (≈ 110 µM) | 9.18% | 5.03% | < 7 mm | < 7 mm | < 7 mm | 2 µg/mL (≈ 6.89 µM) | inhibition of growth at 10 µg/mL (HEp-2 [18]): 16.4%; MIC (Staphylococcus aureus [19]): 2 µg/mL (≈ 6.89 µM); MIC [20]: 32 µg/mL (≈ 110 µM); MIC (Enterococcus faecalis [21]): 16 µg/mL (≈ 55.1 µM); MIC (Staphylococcus aureus [22]): 4 µg/mL (≈ 13.8 µM); MIC (Enterococcus faecalis [23]): 16 µg/mL (≈ 55.1 µM); zone of inhibition at 300 µg/disc [24]: 20 mm; MIC (Enterococcus faecalis [25]): 4 µg/mL (≈ 13.8 µM); inhibition of growth at 5 µg/mL (NCI-H292 [26]): 35.8%; MIC (Bacillus subtilis [27]): 4 µg/mL (≈ 13.8 µM); zone of inhibition at 300 µg/disc (Staphylococcus aureus [28]): 25 mm; zone of inhibition at 300 µg/disc (Bacillus subtilis [29]): 27 mm; MIC (Micrococcus luteus [30]): 4 µg/mL (≈ 13.8 µM); MIC (Enterococcus faecalis [31]): 8 µg/mL (≈ 27.6 µM); MIC (Staphylococcus aureus [32]): 4 µg/mL (≈ 13.8 µM)
O=C1NC(=S)/C(=C/c2c(Cl)cccc2Cl)S1 | 16 µg/mL (≈ 55.1 µM) | 7.7% | 18 mm | 15 mm | 8 µg/mL (≈ 27.6 µM) | -9.16% | 4 µg/mL (≈ 13.8 µM) | 4 µg/mL (≈ 13.8 µM) | < 7 mm | 32.8% | 4 µg/mL (≈ 13.8 µM) | 4 µg/mL (≈ 13.8 µM) | -2.39% | 32 µg/mL (≈ 110 µM) | 4.36% | -4.24% | < 7 mm | < 7 mm | < 7 mm | 8 µg/mL (≈ 27.6 µM) | inhibition of growth at 10 µg/mL (HEp-2 [18]): 8.73%; MIC (Staphylococcus aureus [19]): 4 µg/mL (≈ 13.8 µM); MIC [20]: 4 µg/mL (≈ 13.8 µM); MIC (Enterococcus faecalis [21]): 16 µg/mL (≈ 55.1 µM); MIC (Staphylococcus aureus [22]): 4 µg/mL (≈ 13.8 µM); MIC (Enterococcus faecalis [23]): 16 µg/mL (≈ 55.1 µM); zone of inhibition at 300 µg/disc [24]: 17 mm; MIC (Enterococcus faecalis [25]): 8 µg/mL (≈ 27.6 µM); inhibition of growth at 5 µg/mL (NCI-H292 [26]): 10.3%; MIC (Bacillus subtilis [27]): 8 µg/mL (≈ 27.6 µM); zone of inhibition at 300 µg/disc (Staphylococcus aureus [28]): 20 mm; zone of inhibition at 300 µg/disc (Bacillus subtilis [29]): 20 mm; MIC (Micrococcus luteus [30]): 16 µg/mL (≈ 55.1 µM); MIC (Enterococcus faecalis [31]): 8 µg/mL (≈ 27.6 µM); MIC (Staphylococcus aureus [32]): 8 µg/mL (≈ 27.6 µM)
